Screening results (PubChem)
A selection: hits, their analogues and other compounds. The true share with any hit is near 1.5%.
ABCB1 block: ABCB1 efflux pump inhibitors, primary screen, cell-based, multiplex, flow cytometry, ABCG2 counter-screen | ATP-dependent translocase ABCB1 (Homo sapiens), P08183 | CCRF-Adr cells, JC-1 efflux | inhibition, % at 6.6 µM | 0.067% of 190,000 active; in the data active means inhibition above about 40%;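 further: 0% = vehicle and 100% = reference inhibitor; higher value means more JC-1 retained so stronger ABCB1 efflux block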
EP2 mod: EP2 receptor modulators, cAMP readout, primary screen, cell-based, HTRF cAMP, PGE2 stimulation | Prostaglandin E2 receptor EP2 subtype (Homo sapiens), P43116 | EP2-expressing cells, cAMP HTRF FRET, PGE2 co-stimulation | induction, % at 25 µM | 0.83% of 260,000 active | AID 940, 2007;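 active means compounds whose cAMP rise, as percent of the full-agonist control response, exceeds 60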;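 further: rat C6 glioma line stably carrying human EP2 under a CMV promoter; the protocol text gives 20 µM as final concentration; 100% = response of wells given 1 µM PGE2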
RBBP9 inhibitor: human RBBP9 inhibitors, primary screen, biochemical, fluorescence polarization, FP-Rh probe, HTS | Serine hydrolase RBBP9 (Homo sapiens), O75884 | recombinant RBBP9 | inhibition, % at 7.94 µM | 0.2% of 220,000 active;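 active means inhibition above the campaign mean of all tested compounds plus 3 SD, cut at about 14% in these data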;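 further: plate controls were DMSO wells with RBBP9 for no effect and wells lacking RBBP9 protein for full effect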
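System: RBBP9 protein / Quantity: 2.5 µM RBBP9 dispensing solution, before mixing / Also added: Serine-hydrolase probe FP-Rh, 375 nM pre-mixing / Dosing: 7.94 µM single dose, 0.794% DMSO / Timing: enzyme-compound preincubation 30 min, then probe labeling 45 min, 25 °C / Signal: FP readout at 525/598 nm / Controls: DMSO-treated enzyme wells and wells lacking RBBP9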
PGE2 EP2 inh: human EP2 receptor antagonists, primary screen, TR-FRET cAMP, C6 glioma cells. Prostaglandin E2 receptor EP2 subtype (Homo sapiens), P43116. C6 glioma cells expressing human EP2; cells stimulated with saturating PGE2. inhibition, % at 25 µM. 0.52% of 260,000 active. AID 1422, 2008;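 active means percent inhibition above 40 after rounding to a whole number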;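 further: rat C6 glioma host cells with rolipram phosphodiesterase inhibitor present; the protocol text gives 20 µM as final concentration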
ABCG2 inh: ABCG2 efflux pump inhibitors, primary screen, multiplex with ABCB1, IgMXP3 cells, flow cytometry. 0.1% of 190,000 active. Broad substrate specificity ATP-binding cassette transporter ABCG2 (Homo sapiens), Q9UNQ0. JC-1 efflux. AID 1325, 2008. inhibition, % at 6.6 µM;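 active means inhibition above 80%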;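 further: 0% = DMSO and 100% = nicardipine control wells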
Target sequence (Q9UNQ0 whole entry, looked up): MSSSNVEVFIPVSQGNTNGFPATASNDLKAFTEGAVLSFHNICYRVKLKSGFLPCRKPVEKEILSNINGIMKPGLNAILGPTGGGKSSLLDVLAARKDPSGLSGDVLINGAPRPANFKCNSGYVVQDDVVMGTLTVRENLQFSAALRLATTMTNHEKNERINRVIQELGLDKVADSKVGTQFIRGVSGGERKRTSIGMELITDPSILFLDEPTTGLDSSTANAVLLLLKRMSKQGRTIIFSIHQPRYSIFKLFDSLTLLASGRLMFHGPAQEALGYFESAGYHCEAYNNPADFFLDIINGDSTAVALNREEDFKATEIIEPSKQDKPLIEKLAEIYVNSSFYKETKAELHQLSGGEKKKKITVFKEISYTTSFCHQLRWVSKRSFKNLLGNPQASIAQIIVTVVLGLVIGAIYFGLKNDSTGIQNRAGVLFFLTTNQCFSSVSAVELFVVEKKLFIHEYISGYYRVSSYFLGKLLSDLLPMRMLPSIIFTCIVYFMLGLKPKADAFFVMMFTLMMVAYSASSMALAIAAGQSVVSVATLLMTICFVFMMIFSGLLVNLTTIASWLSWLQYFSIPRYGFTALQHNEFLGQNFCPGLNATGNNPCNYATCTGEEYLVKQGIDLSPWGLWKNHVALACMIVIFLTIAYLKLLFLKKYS
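Times: 10 min at 25 °C | Test system: Two drug-resistant human cell lines, ABCG2 and ABCB1 | Quantity: 3 million cells/mL final, two lines in 1:1 ratio | Signal: Flow cytometry, 530 nm JC-1 signal | Dosing: Compound at 6.6 µM | Controls: Nicardipine and DMSO wells | Reagent: JC-1 as fluorescent efflux pump substrate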
Numbers without * were called inactive; . = not tested or not shown.

SMILES	ABCB1 block	EP2 mod	RBBP9 inhibitor	PGE2 EP2 inh	ABCG2 inh
Cc1cnc(C)c(N2CCC(C(=O)O)CC2)n1	.	7	.	16	.
Cc1ccc2nc(N3C(=O)C(O)=C(C(=O)c4ccc(C)o4)C3c3ccco3)sc2c1 (configuration not stated)	.	14	.	49*	.
O=C1C(=O)c2c(C(=O)c3ccccc3)coc2-c2ccccc21	0	-33	-4	45*	11
Cc1ccc(NC(=O)CSc2nnc(C3CC3)n2C)cc1C	.	-10	.	8	.
CC(C)OC(=O)C(C)Nc1n[nH]c(=S)[nH]c1=O (configuration not stated)	0	-46	-6	105*	1
CCC(C)NS(=O)(=O)c1ccc(NC(C)=O)cc1 (configuration not stated)	0	10	-1	11	1
CC(=O)Nc1nnc(SCC(=O)c2ccc3c(c2)Cc2ccccc2-3)s1	0	61*	0	13	0
Cc1nc(P(=O)(c2ccccc2)c2ccccc2)c(N2CCOCC2)o1	0	15	-4	11	3
COc1ccc(C(=O)NC(=S)Nc2ccc(S(=O)(=O)Nc3nc(C)cc(C)n3)cc2)cc1	.	-98	.	70*	.
O=C(COC(=O)Cc1c(Cl)cccc1Cl)Nc1ccccc1-c1ccccc1	1	41	-9	12	12
O=C(O)c1ccncc1.O=C(O)c1ccncc1.[NH2-].[NH2-].[Pt]	.	-14	.	51*	.
Cn1ncc(S(=O)(=O)Cc2ccccc2)c(Cl)c1=O	.	-33	4	89*	.
c1ccc(CSc2nnc(-c3ccccc3)c(-c3ccccc3)n2)cc1	.	.	.	1	.
CN(C)C[C@H]1CCC2=C(C1=O)C(c1ccc(Cl)c(Cl)c1)C1=C(CC[C@H](CN(C)C)C1=O)O2	.	-12	.	55*	.
COc1ccc(CC2CCOC2=O)cc1 (configuration not stated)	0	-5	-5	13	0
CC[C@H](Cn1nc(-c2ccc(F)c(F)c2)ccc1=O)NC(=O)c1ccco1	.	3	.	.	.
CN1CCCC1CCNc1ccc2sc3ccccc3c(=O)c2c1 (configuration not stated)	.	.	.	44*	.
COCCN1CCN(c2cc(C)nc3c(-c4ccc(OC)cc4)c(C)nn23)CC1	.	-25	.	.	.
CN(C)c1ncnc2c1ncn2CCn1cnc2c(N(C)C)ncnc21	.	29	.	46*	.
COc1cc(NS(=O)(=O)c2ccc(NC(=S)NC(=O)/C=C/c3ccc(OC)c(OC)c3)cc2)ncn1	0	-91	-10	17	3
Cc1nc(Sc2ccccc2)c(C#N)c(C)c1[N+](=O)[O-]	.	61*	10	7	.
Cc1c(C(=O)CN2CCSCC2)c2ccccc2n1C	0	10	6	6	2
CCc1nnc(NS(=O)(=O)c2ccc(NC3OC(=O)c4ccccc43)cc2)s1 (configuration not stated)	.	0	.	8	.
CCOC(=O)c1[nH]c2ccc(C)cc2c1NC(=O)CN1CCCCC1	0	-41	8	11	16
CCCc1nc(SCC(=O)Nc2nc(C)c(C)s2)c2ccccc2n1	.	63*	.	8	.
SMILES	ABCB1 block	EP2 mod	RBBP9 inhibitor	PGE2 EP2 inh	ABCG2 inh
N#Cc1c(-c2ccccc2)c(-c2ccccc2)nn(CC(=O)NNC(=O)Nc2ccc(Cl)cc2)c1=O	.	2	-2	79*	.
C=CCN=C1S/C(=C/c2cccc([N+](=O)[O-])c2)C(=O)N1CC=C	.	64*	-5	9	.
Cn1c(=O)[nH]c(=O)c2c1nc(CN1CCN(c3ccc(F)cc3)CC1)n2CCCc1ccccc1	3	36	-3	7	0
CCOC(=O)c1c(NC(=O)CSc2ncnc3ccccc23)sc(C(C)=O)c1C	42*	24	-9	7	40
COc1ccc(-c2[nH]ncc2N=Nc2ccccc2)cc1	0	62*	-12	5	4
CC1=CC(C)(C)n2c(O)c(N=N)c3c(C)ccc1c32	.	82*	-14	11	.
O=C(COc1ccc(F)cc1)N1c2ccccc2CCc2ccccc21	1	28	-12	12	55
Cc1cc(N2C(=O)C(O)=C(C(=O)c3ccc(C)o3)C2c2cccs2)no1 (configuration not stated)	0	52	-2	56*	3
O=[N+]([O-])c1cccc(-c2cn3nc(-c4ccccc4)c(-c4ccccc4)nc3n2)c1	.	-3	-16	17	.
Nc1nc(N)c2cc(Sc3ccc4ccccc4c3)ccc2n1	.	-44	-4	53*	.
CCc1ccc2[nH]c(=O)c(CN(CCCO)C(=S)NC(C)c3ccccc3)cc2c1 (configuration not stated)	.	-22	.	16	.
Cc1ccsc1CN1CCc2c(nc(N3CC(C)OC(C)C3)[nH]c2=O)C1 (configuration not stated)	.	-15	.	.	.
CCCN1C(=O)S/C(=C\c2ccc(N3CCOCC3)o2)C1=O	0	-7	-4	10	17
Cc1cccc2cc(C(c3nnnn3Cc3ccccc3)N3CCc4ccccc43)c(=O)[nH]c12 (configuration not stated)	.	95*	.	7	.
CCc1ccc(S(=O)(=O)/N=C2/C=C(Sc3ncn[nH]3)C(=O)c3ccccc32)cc1	0	-96	3	61*	-5
O=c1c2ccccc2sc2c(CO)ccc(NCCN3CCCCC3)c12	.	-42	.	58*	.
Cc1cccc(NC(=O)CSc2nc3ncccc3[nH]2)c1	.	28	.	15	.
CCNc1nc(Sc2ccc(C)cc2)cc(C(F)(F)F)n1	1	18	10	4	2
O=C(NC(=S)NCCN1CCOCC1)c1ccc(Cl)cc1Cl	0	-7	-4	13	0
Cc1ccc(NC(=O)COc2ccc(N3CC(C(N)=O)CC3=O)cc2)cc1Cl (configuration not stated)	.	-27	.	7	.
CCN(Cc1ccccc1)C(c1cccs1)c1nnnn1C1CCCCC1 (configuration not stated)	1	31	-3	10	8
CC1CCN(CC(=O)N2c3ccccc3Sc3cc4ccccc4cc32)CC1	.	37	.	46*	.
O=c1c2cc(N3CCOCC3)ccc2[nH]c(=S)n1CCCN1CCN(c2ccccc2F)CC1	53*	24	-7	4	33
COC(=O)c1cn(C(=O)/C=C/c2ccc(OC)c(OC)c2)c2ccccc12	1	-43	-1	43*	7
O=C(OCCNC(=O)c1cc2ccccc2oc1=O)c1cccnc1	1	64*	0	10	5
COc1ccc(-c2sc(NC(C)=O)nc2-c2ccccc2)cc1	1	33	-3	14	3
O=C(Nc1sc(NC(=O)c2cccs2)nc1-c1cccs1)c1ccccc1	.	61*	.	18	.
O=C(Oc1cccc2cccnc12)c1ccc(Cl)cc1Cl	.	38	.	16	.
